Active and inactive are the calls of the source. The calls are words filed in the database; no cut-off is given here.
How the values were obtained:
Aspergillus fumigatus [1] = experiment: Induction of change in antigenic mitochondrial protein HSP60, putative protein level in iTRAQ-116 labelled secreted fraction of drug-resistant Aspergillus fumigatus EMFR-S678P at 0.12 ug/ml after 48 hrs in YPD medium by MS (MS/MS) analysis relative to control; assay type: functional
Method in brief: (§1)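 Conidia at 1 × 10⁵/ml were grown at 37°C, shaking at 225 rpm, in YPD with or without 0.12 μg/ml caspofungin for 24 or 48 h. The culture filtrate was kept as the secreted fraction. Mycelia were lysed by French press in HEPES/glycerol/EDTA/PMSF/DTT buffer, and the 5,000 × g pellet was washed to give CW/PM. Proteins were reduced, alkylated and trypsin-digested at 37°C overnight, then iTRAQ-labelled and run by 2D LC-MS/MS. Ratios are the median of unique-peptide ratios, median-normalized, versus the no-drug control.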

Aspergillus fumigatus [2] = experiment: Induction of change in nuclear transport factor NTF-2, putative protein level in iTRAQ-116 labelled secreted fraction of drug-resistant Aspergillus fumigatus EMFR-S678P at 0.12 ug/ml after 48 hrs in YPD medium by MS (MS/MS) analysis relative to control; assay type: functional; method in brief: as §1
Aspergillus fumigatus [3] = experiment: Induction of change in transcriptional repressor TupA/RocA, putative protein level in iTRAQ-118 labelled cell wall fraction of drug-susceptible Aspergillus fumigatus KU80 delta-akuB at 0.12 ug/ml after 24 hrs in YPD medium by MS (MS/MS) analysis relative to control; assay type: functional
Method in brief: (§2)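 Conidia (1 × 10⁵/ml) grown in YPD, 37°C, 225 rpm, ± 0.12 μg/ml caspofungin; filtrate taken as secreted fraction, French-press lysate 5,000 × g pellet as cell wall/plasma membrane. Trypsin digests 8-plex iTRAQ-labelled (drug-free channels as references), pooled, 2D-chromatography, MS/MS. Median-normalized; protein ratio = median of unique-peptide ratios, log2 normalized.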

Aspergillus fumigatus [4] = experiment: Induction of change in pyruvate decarboxylase PdcA, putative protein level in iTRAQ-118 labelled cell wall fraction of drug-susceptible Aspergillus fumigatus KU80 delta-akuB at 0.12 ug/ml after 24 hrs in YPD medium by MS (MS/MS) analysis relative to control; assay type: functional; method in brief: as §2
Aspergillus fumigatus [5] = experiment: Induction of change in Mitochondrial hypoxia-responsive domain protein level in iTRAQ-116 labelled cell wall fraction of drug-resistant Aspergillus fumigatus EMFR-S678P at 0.12 ug/ml after 24 hrs in YPD medium by MS (MS/MS) analysis relative to control; assay type: functional, organism-based; method in brief: as §1
Aspergillus fumigatus [6] = experiment: Induction of change in ribosomal protein L26 protein level in iTRAQ-116 labelled secreted fraction of drug-resistant Aspergillus fumigatus EMFR-S678P at 0.12 ug/ml after 48 hrs in YPD medium by MS (MS/MS) analysis relative to control; assay type: functional, organism-based; method in brief: as §1
Aspergillus fumigatus [7] = experiment: Induction of change in L-PSP endoribonuclease family protein (Hmf1), putative gene expression in drug-susceptible Aspergillus fumigatus KU80 delta-akuB at 0.12 ug/ml after 48 hrs in YPD medium by microarray analysis relative to control; assay type: functional
Method in brief: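 Mycelia grown in YPD ± 0.12 μg/ml caspofungin (1 × 10⁵ conidia/ml, 37°C, shaking) and harvested at 24 or 48 h. Total RNA extracted, DNase-treated and quality-checked; 2 μg labelled per TIGR SOP M007 and hybridized to whole-genome arrays. Three independent experiments with dye flip (6 replicates); drug vs untreated fold change.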

Aspergillus fumigatus [8] = experiment: Antifungal activity against drug-resistant Aspergillus fumigatus EMFR-S678P assessed as change in hyphal morphology by RPMI medium; assay type: functional; conditions: read-out: MEC
Method in brief: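 CLSI M38-A2 broth microdilution, run in triplicate in RPMI or YPD medium as the line specifies. Caspofungin was dissolved in sterile water. The minimum effective concentration (MEC) was the lowest concentration giving a significant change in hyphal morphology visible to the eye.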

Aspergillus fumigatus [9] = experiment: Induction of change in eukaryotic translation elongation factor 1 subunit Eef1-beta, putative protein level in iTRAQ-116 labelled secreted fraction of drug-resistant Aspergillus fumigatus EMFR-S678P at 0.12 ug/ml after 48 hrs in YPD medium by MS (MS/MS) analysis relative to control; assay type: functional; method in brief: as §1
Aspergillus fumigatus [10] = experiment: Induction of change in BYS1 domain protein, putative protein level in iTRAQ-118 labelled cell wall fraction of drug-susceptible Aspergillus fumigatus KU80 delta-akuB at 0.12 ug/ml after 24 hrs in YPD medium by MS (MS/MS) analysis relative to control; assay type: functional
Method in brief: (§3)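 Conidia at 1 × 10⁵/ml grown shaking at 37°C in YPD with or without 0.12 μg/ml caspofungin; mycelia filtered at 24 or 48 h. Secreted fraction taken from the filtrate; cell wall/plasma membrane pellet recovered after French-press lysis and a 5,000 × g spin. Proteins trypsin-digested and iTRAQ-labelled, drug vs no-drug channels at each time, then 2D LC-MS/MS. Protein ratio is the median of ratios from uniquely assigned peptides after median normalization.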

Aspergillus fumigatus [11] = experiment: Induction of change in cytosolic small ribosomal subunit protein S12 protein level in iTRAQ114 labelled secreted fraction of drug-susceptible Aspergillus fumigatus KU80 delta-akuB at 0.12 ug/ml after 24 hrs in YPD medium by MS (MS/MS) analysis relative to control; assay type: functional; method in brief: as §3
Aspergillus fumigatus [12] = experiment: Induction of change in molecular chaperone and allergen Mod-E/Hsp90/Hsp1 protein level in iTRAQ-116 labelled secreted fraction of drug-resistant Aspergillus fumigatus EMFR-S678P at 0.12 ug/ml after 48 hrs in YPD medium by MS (MS/MS) analysis relative to control; assay type: functional; method in brief: as §1

Compound: CC[C@H](C)C[C@H](C)CCCCCCCCC(=O)N[C@H]1C[C@@H](O)[C@@H](NCCN)NC(=O)[C@@H]2[C@@H](O)CCN2C(=O)[C@H]([C@H](O)CCN)NC(=O)[C@H]([C@H](O)[C@@H](O)c2ccc(O)cc2)NC(=O)[C@@H]2C[C@@H](O)CN2C(=O)[C@H]([C@@H](C)O)NC1=O [CASPOFUNGIN]
- fold change (FC) (Aspergillus fumigatus [1]): -1.15
- fold change (FC) (Aspergillus fumigatus [2]): 1.07
- fold change (FC) (Aspergillus fumigatus [3]): -2.1
- fold change (FC) (Aspergillus fumigatus [4]): -2.3
- Activity (Aspergillus fumigatus [5]): inactive
- Activity (Aspergillus fumigatus [6]): inactive
- fold change (FC) (Aspergillus fumigatus [7]): -2.3
- minimal effective concentration (Aspergillus fumigatus [8]): > 16 µg/mL
- fold change (FC) (Aspergillus fumigatus [9]): -1.74
- fold change (FC) (Aspergillus fumigatus [10]): -2.3
- fold change (FC) (Aspergillus fumigatus [11]): 1.5
- fold change (FC) (Aspergillus fumigatus [12]): -1.07

Source: ChEMBL document CHEMBL1687827, “Profiling the Aspergillus fumigatus proteome in response to caspofungin” (2011)
